Data from ChEMBL document CHEMBL1123158, “Synthesis and quantitative structure-activity relationships of antiallergic 2-hydroxy-N-1H-tetrazol-5-ylbenzamides and N-(2-hydroxyphenyl)-1H-tetrazole-5-carboxamides” (J Med Chem, 1986).

Experiments:
[1] = test system: Rattus norvegicus; test: Antiallergic activity in the rat PCA test following iv administration relative to M&B 22,948, the dose of which was 0.1 mg/kg for 100% inhibition; format: functional
[2] = species on record: Rattus norvegicus; test: Biological activity; format: functional
[3] = Association constant at 25 degree C in aqueous media; format: ADME
Outline: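 Spectroscopic method in aqueous buffer at 25 °C. Values are thermodynamic pKa's corrected for the ionic strength of the buffer solutions.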

[4] = test system: Rattus norvegicus; test: Inhibitory dose in the rat PCA test following iv administration; format: functional; details: read-out: ID50 (the source's name)
[5] = test system: Rattus norvegicus; test: Inhibitory dose in the rat PCA test following oral administration; format: functional; details: read-out: ID50 (the source's name)
[6] = The function log (MrI) where M, is the molecular weight of the test compound and I is its activity relative to the reference compound 1, expresses the biological activity in molar terms; format: functional
Outline: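 Relative activity I from iv rat PCA 100%-inhibition comparison with M&B 22,948, converted to molar terms as log(Mr·I) using the compound's molecular weight.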

Compound | Relative activity [1] | Log [MrI] [2] | also measured
CS(=O)(=O)c1ccc(O)c(C(=O)Nc2nn[nH]n2)c1 | 0.04 | 1.053 | 
O=C(Nc1nn[nH]n1)c1cc(F)ccc1O | 0.1 | 1.348 | 
CC(=O)Nc1cc(C(C)=O)c(O)c(C(=O)Nc2nn[nH]n2)c1 | 0.2 | 1.784 | 
CC(=O)c1cccc(C(=O)Nc2nn[nH]n2)c1O | 1 | 2.393 | 
CC(=O)c1cc(S(N)(=O)=O)cc(C(=O)Nc2nn[nH]n2)c1O | 0.2 | 1.814 | 
CCCc1cc(C(C)=O)c(O)c(C(=O)Nc2nn[nH]n2)c1 | 2 | 2.762 | 
COc1cccc(NC(=O)c2nn[nH]n2)c1O | 5 | 3.07 | 
CO/N=C(\C)c1cc(C)cc(NC(=O)c2nn[nH]n2)c1O | 10 | 3.463 | 
Cc1cc(NC(=O)c2nn[nH]n2)c(O)c(C(=O)C(F)(F)F)c1 | 0.2 | 1.8 | 
CN(C)S(=O)(=O)c1ccc(O)c(C(=O)Nc2nn[nH]n2)c1 | 0.05 | 1.193 | 
CCc1cc(OC)c(O)c(C(=O)Nc2nn[nH]n2)c1 | 1 | 2.42 | 
CC(=O)c1cc(C#N)cc(NC(=O)c2nn[nH]n2)c1O | 10 | 3.435 | 
COc1cc(NC(=O)c2nn[nH]n2)c(O)c(C(C)=O)c1 | 10 | 3.443 | 
CCC(=O)c1cc(CC)cc(NC(=O)c2nn[nH]n2)c1O | 5 | 3.16 | 
CCC(=O)c1cc(C)cc(C(=O)Nc2nn[nH]n2)c1O | 2 | 2.741 | 
CCC(=O)c1cc(C#N)cc(NC(=O)c2nn[nH]n2)c1O | 5 | 3.156 | 
COc1cc(C)cc(C(=O)Nc2nn[nH]n2)c1O | 0.5 | 2.095 | 
CC(=O)c1cc(F)cc(C(=O)Nc2nnn[nH]2)c1O | 0.5 | 2.123 | pKa ([3]; aqueous media, read-out: pKa): 4.2; pKa ([3]; buffer): 7.1
CCc1cc(C(C)=O)c(O)c(C(=O)Nc2nn[nH]n2)c1 | 1 | 2.439 | 
CC(=O)c1cc(C(C)(C)C)cc(C(=O)Nc2nn[nH]n2)c1O | 0.4 | 2.084 | 
COc1cc([N+](=O)[O-])cc(C(=O)Nc2nn[nH]n2)c1O | 1 | 2.447 | 
COc1cc(Br)cc(NC(=O)c2nn[nH]n2)c1O | 2 | 2.798 | 
Cc1cc(NC(=O)c2nn[nH]n2)c(O)c(C(=O)N(C)C)c1 | 1 | 2.463 | 
CC(=O)c1cc(C)cc(C(=O)Nc2nn[nH]n2)c1O | 1 | 2.417 | 
CC(=O)c1ccc(O)c(C(=O)Nc2nn[nH]n2)c1 | 0.02 | 0.694 | 
O=C(Nc1nn[nH]n1)c1cc(Cl)ccc1O | 0.1 | 1.38 | 
CC(=O)c1cc(Cl)cc(NC(=O)c2nn[nH]n2)c1O | 7 | 3.295 | 

Compound | Relative activity [1] | Log [MrI] [2] | also measured
CC(=O)c1cc(F)cc(NC(=O)c2nnn[nH]2)c1O [EFLUMAST] | 20 | 3.724 | ED50 [4]: 0.004 mg/kg; ED50 [5]: 0.16 mg/kg
CC(=O)c1cc(Br)cc(NC(=O)c2nn[nH]n2)c1O | 2 | 2.814 | 
CCc1cc(C(=O)Nc2nn[nH]n2)c(O)c(/C(C)=N/O)c1 | 10 | 3.462 | 
Cc1cc(NC(=O)c2nn[nH]n2)c(O)c(-c2nn[nH]n2)c1 | 1 | 2.455 | 
COC(=O)c1cc(C)cc(NC(=O)c2nn[nH]n2)c1O | 2 |  | Log MrI [6]: 2.74
Cc1cc(NC(=O)c2nn[nH]n2)c(O)c(C(N)=O)c1 | 5 | 3.118 | 
CC(=O)c1cc(Cl)cc(C(=O)Nc2nn[nH]n2)c1O | 0.05 | 1.149 | 
CC(=O)c1cccc(NC(=O)c2nn[nH]n2)c1O | 20 | 3.694 | 
CCC(=O)c1cc(CC)cc(C(=O)Nc2nn[nH]n2)c1O | 0.75 | 2.34 | 
CC(=O)c1cc([N+](=O)[O-])cc(C(=O)Nc2nn[nH]n2)c1O | 1 | 2.465 | 
CN(C)S(=O)(=O)c1ccc(O)c(NC(=O)c2nn[nH]n2)c1 | 0.25 | 1.892 | 
CC(=O)Nc1cc(NC(=O)c2nn[nH]n2)c(O)c(C(C)=O)c1 | 0.5 |  | Log MrI [6]: 2.19
Cc1cc(NC(=O)c2nn[nH]n2)c(O)c(C(=O)C(C)C)c1 | 5 | 3.16 | 
O=C(Nc1nn[nH]n1)c1cc([N+](=O)[O-])ccc1O | 0.5 |  | Log MrI [6]: 2.1
O=C(Nc1nn[nH]n1)c1cc(C(F)(F)F)ccc1O | 0.02 | 0.737 | 
O=C(Nc1ccccc1O)c1nn[nH]n1 | 1 | 2.31 | 
CC(=O)c1cc(S(C)(=O)=O)cc(NC(=O)c2nn[nH]n2)c1O | 2 | 2.813 | 
CCC(=O)c1cc(C)cc(NC(=O)c2nn[nH]n2)c1O | 5 | 3.139 | 
CCCC(=O)c1cc(C)cc(NC(=O)c2nn[nH]n2)c1O | 4 | 3.063 | 
CC(=O)Nc1ccc(O)c(C(=O)Nc2nn[nH]n2)c1 | 0.01 | 0.418 | 
O=C(Nc1nn[nH]n1)c1cc(O)ccc1O | 0.1 |  | Log MrI [6]: 1.34
CC(=O)c1cc(Br)cc(C(=O)Nc2nn[nH]n2)c1O | 0.05 | 1.212 | 
N#Cc1ccc(O)c(C(=O)Nc2nn[nH]n2)c1 | 0.5 | 2.061 | 
CCc1cc(C(=O)Nc2nn[nH]n2)c(O)c(/C(C)=N/OC)c1 | 3.5 | 3.025 | 
O=C(Nc1nn[nH]n1)c1ccccc1O | 0.1 | 1.312 | 
CCOC(=O)c1cc(C)cc(NC(=O)c2nn[nH]n2)c1O | 10 |  | Log MrI [6]: 3.46
CC(=O)c1cc(C(C)(C)C)cc(NC(=O)c2nn[nH]n2)c1O | 0.5 | 2.17 | 

Compound | Relative activity [1] | Log [MrI] [2] | also measured
CC(=O)c1cc(NC(=O)c2nn[nH]n2)c(O)c(C(C)=O)c1 | 0.5 | 2.16 | 
COc1cc(C#N)cc(C(=O)Nc2nn[nH]n2)c1O | 2 | 2.716 | 
C/C(=N\O)c1cc(C)cc(NC(=O)c2nn[nH]n2)c1O | 35 | 3.985 | 
COc1cc(OC)c(O)c(C(=O)Nc2nn[nH]n2)c1 | 0.5 | 2.122 | 
CC(C)(C)c1ccc(O)c(C(=O)Nc2nn[nH]n2)c1 | 0.01 | 0.417 | 
Cc1cc(NC(=O)c2nn[nH]n2)c(O)c(C(=O)Cc2ccccc2)c1 | 0.1 | 3.528 | 
CSc1ccc(O)c(C(=O)Nc2nn[nH]n2)c1 | 0.2 | 1.701 | 
Cc1cc(NC(=O)c2nn[nH]n2)c(O)c(C(=O)C2CC2)c1 | 5 | 3.157 | 
CCc1cc(NC(=O)c2nn[nH]n2)c(O)c(C(C)=O)c1 | 20 | 3.74 | 
COc1cc(C(C)=O)c(O)c(C(=O)Nc2nn[nH]n2)c1 | 2 | 2.743 | 
CC(=O)c1cc(CC(C)C)cc(C(=O)Nc2nn[nH]n2)c1O | 0.2 | 1.783 | 
O=C(Nc1nn[nH]n1)c1cc(Br)ccc1O | 0.02 | 0.756 | 
O=C(Nc1nn[nH]n1)c1cc(-c2ccccc2)ccc1O | 0.01 | 0.449 | 
CCCc1cc(NC(=O)c2nn[nH]n2)c(O)c(C(C)=O)c1 | 10 | 3.461 | 
Cc1cc(NC(=O)c2nn[nH]n2)c(O)c(C(=O)O)c1 | 0.2 |  | Log MrI [6]: 1.72
COc1ccc(O)c(C(=O)Nc2nn[nH]n2)c1 | 0.2 | 1.672 | 
CCc1cc(NC(=O)c2nn[nH]n2)c(O)c(OC)c1 | 10 | 3.42 | 
Cc1ccc(O)c(C(=O)Nc2nn[nH]n2)c1 | 0.1 | 1.34 | 
CC(=O)c1cc(C)cc(NC(=O)c2nn[nH]n2)c1O | 10 | 3.417 | 
COc1cc(C)cc(NC(=O)c2nn[nH]n2)c1O | 2.5 | 2.794 | 
CC(=O)c1cc([N+](=O)[O-])cc(NC(=O)c2nn[nH]n2)c1O | 5 | 3.164 | 
COc1cc(C(C)(C)C)cc(C(=O)Nc2nn[nH]n2)c1O | 0.1 | 1.464 | 
COc1cc(NC(C)=O)cc(C(=O)Nc2nn[nH]n2)c1O | 0.02 | 0.766 | 
COc1cccc(C(=O)Nc2nn[nH]n2)c1O | 1 | 2.371 | 
COc1cc(Br)cc(C(=O)Nc2nn[nH]n2)c1O | 0.2 | 1.798 | 
